Measured values reported in ChEMBL document CHEMBL5058577, “EUbOPEN Chemogenomics Library 2 (Multiplex)” (2022).

Tested on: U2OS
Assay: Multiplex assay against U2OS
Type: toxicity, cell-based
Settings: human
Summary of the method: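 Cells stained live at seeding with Hoechst33342, BioTracker Green Microtubule Cytoskeleton Dye, MitoTracker Red and Annexin V Alexa Fluor 680 were imaged on a CQ1 microscope at 37°C and 5% CO2 after compound addition. Their classification by CellPathfinder machine-learning gating ran from Hoechst high-intensity objects versus normal cells, to healthy, pyknosed or fragmented nuclei among normal cells, to mitotic or apoptotic among pyknosed cells. Tubulin, mitochondrial-mass and membrane-permeability phenotypes are per cents of healthy-nucleus cells.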

[1] = 12 h, 1 µM, compound concentration 1 uM, replicate 1
[2] = 12 h, 1 µM, compound concentration 1 uM, replicate 2
[3] = 12 h, 10 µM, compound concentration 10 uM, replicate 1
[4] = 12 h, 10 µM, compound concentration 10 uM, replicate 2
[5] = 24 h, 1 µM, compound concentration 1 uM, replicate 1
[6] = 24 h, 1 µM, compound concentration 1 uM, replicate 2
[7] = 24 h, 10 µM, compound concentration 10 uM, replicate 1
[8] = 24 h, 10 µM, compound concentration 10 uM, replicate 2
[9] = 48 h, 1 µM, compound concentration 1 uM, replicate 1
[10] = 48 h, 1 µM, compound concentration 1 uM, replicate 2
[11] = 48 h, 10 µM, compound concentration 10 uM, replicate 1
[12] = 48 h, 10 µM, compound concentration 10 uM, replicate 2

Structure (SMILES): COC(c1ccccc1)(c1ccccc1)[C@H](Oc1nc(C)cc(C)n1)C(=O)O [AMBRISENTAN]
- Population Apoptotic (%) [1]: 95%
- Population Fragmented Nuclei (%) [1]: 26%
- Population Healthy Nuclei (%) [1]: 62%
- Population Hoechst High Intensity Objects (%) [1]: 2%
- Population Membrane Permeable-Phenotype (%) [1]: 3%
- Population Mitochondria Different-Phenotype (%) [1]: 0%
- Population Mitotic Cells (%) [1]: 4%
- Population Normal (%) [1]: 97%
- Population Pyknosed Nuclei (%) [1]: 10%
- Population Tubulin-Different-Phenotype (%) [1]: 1%
- Total Cell Count [1]: 209
- Population Apoptotic (%) [2]: 100%
- Population Fragmented Nuclei (%) [2]: 21%
- Population Healthy Nuclei (%) [2]: 72%
- Population Membrane Permeable-Phenotype (%) [2]: 8%
- Population Mitochondria Different-Phenotype (%) [2]: 3%
- Population Mitotic Cells (%) [2]: 0%
- Population Pyknosed Nuclei (%) [2]: 5%
- Total Cell Count [2]: 87
- Population Apoptotic (%) [3]: 61%
- Population Fragmented Nuclei (%) [3]: 28%
- Population Healthy Nuclei (%) [3]: 63%
- Population Hoechst High Intensity Objects (%) [3]: 2%
- Population Membrane Permeable-Phenotype (%) [3]: 4%
- Population Mitochondria Different-Phenotype (%) [3]: 2%
- Population Mitotic Cells (%) [3]: 38%
- Population Normal (%) [3]: 97%
- Population Pyknosed Nuclei (%) [3]: 7%
- Population Tubulin-Different-Phenotype (%) [3]: 1%
- Total Cell Count [3]: 232
- Population Apoptotic (%) [4]: 100%
- Population Fragmented Nuclei (%) [4]: 19%
- Population Healthy Nuclei (%) [4]: 72%
- Population Hoechst High Intensity Objects (%) [4]: 0%
- Population Mitochondria Different-Phenotype (%) [4]: 0%
- Population Mitotic Cells (%) [4]: 0%
- Population Normal (%) [4]: 99%
- Population Tubulin-Different-Phenotype (%) [4]: 0%
- Total Cell Count [4]: 104
- Population Apoptotic (%) [5]: 95%
- Population Fragmented Nuclei (%) [5]: 27%
- Population Healthy Nuclei (%) [5]: 63%
- Population Hoechst High Intensity Objects (%) [5]: 0%
- Population Membrane Permeable-Phenotype (%) [5]: 4%
- Population Mitochondria Different-Phenotype (%) [5]: 1%
- Population Mitotic Cells (%) [5]: 4%
- Population Normal (%) [5]: 99%
- Population Pyknosed Nuclei (%) [5]: 8%
- Population Tubulin-Different-Phenotype (%) [5]: 1%
- Total Cell Count [5]: 248
- Population Apoptotic (%) [6]: 100%
- Population Fragmented Nuclei (%) [6]: 23%
- Population Healthy Nuclei (%) [6]: 66%
- Population Membrane Permeable-Phenotype (%) [6]: 1%
- Population Mitochondria Different-Phenotype (%) [6]: 2%
- Population Mitotic Cells (%) [6]: 0%
- Population Pyknosed Nuclei (%) [6]: 10%
- Total Cell Count [6]: 111
- Population Apoptotic (%) [7]: 84%
- Population Fragmented Nuclei (%) [7]: 25%
- Population Healthy Nuclei (%) [7]: 65%
- Population Hoechst High Intensity Objects (%) [7]: 1%
- Population Membrane Permeable-Phenotype (%) [7]: 7%
- Population Mitochondria Different-Phenotype (%) [7]: 2%
- Population Mitotic Cells (%) [7]: 16%
- Population Normal (%) [7]: 98%
- Population Pyknosed Nuclei (%) [7]: 9%
- Population Tubulin-Different-Phenotype (%) [7]: 3%
- Total Cell Count [7]: 273
- Population Apoptotic (%) [8]: 80%
- Population Fragmented Nuclei (%) [8]: 13%
- Population Healthy Nuclei (%) [8]: 77%
- Population Hoechst High Intensity Objects (%) [8]: 0%
- Population Mitotic Cells (%) [8]: 20%
- Population Normal (%) [8]: 100%
- Population Pyknosed Nuclei (%) [8]: 8%
- Population Tubulin-Different-Phenotype (%) [8]: 5%
- Total Cell Count [8]: 115
- Population Apoptotic (%) [9]: 89%
- Population Fragmented Nuclei (%) [9]: 17%
- Population Healthy Nuclei (%) [9]: 70%
- Population Hoechst High Intensity Objects (%) [9]: 2%
- Population Membrane Permeable-Phenotype (%) [9]: 2%
- Population Mitochondria Different-Phenotype (%) [9]: 1%
- Population Mitotic Cells (%) [9]: 10%
- Population Normal (%) [9]: 97%
- Population Pyknosed Nuclei (%) [9]: 11%
- Population Tubulin-Different-Phenotype (%) [9]: 0%
- Total Cell Count [9]: 333
- Population Apoptotic (%) [10]: 93%
- Population Healthy Nuclei (%) [10]: 72%
- Population Membrane Permeable-Phenotype (%) [10]: 0%
- Population Mitotic Cells (%) [10]: 6%
- Population Pyknosed Nuclei (%) [10]: 10%
- Total Cell Count [10]: 151
- Population Apoptotic (%) [11]: 87%
- Population Fragmented Nuclei (%) [11]: 21%
- Population Healthy Nuclei (%) [11]: 68%
- Population Hoechst High Intensity Objects (%) [11]: 3%
- Population Membrane Permeable-Phenotype (%) [11]: 4%
- Population Mitochondria Different-Phenotype (%) [11]: 2%
- Population Mitotic Cells (%) [11]: 12%
- Population Normal (%) [11]: 96%
- Population Pyknosed Nuclei (%) [11]: 10%
- Population Tubulin-Different-Phenotype (%) [11]: 3%
- Total Cell Count [11]: 388
- Population Apoptotic (%) [12]: 81%
- Population Fragmented Nuclei (%) [12]: 13%
- Population Healthy Nuclei (%) [12]: 79%
- Population Hoechst High Intensity Objects (%) [12]: 0%
- Population Membrane Permeable-Phenotype (%) [12]: 2%
- Population Mitochondria Different-Phenotype (%) [12]: 0%
- Population Mitotic Cells (%) [12]: 18%
- Population Normal (%) [12]: 100%
- Population Pyknosed Nuclei (%) [12]: 6%
- Population Tubulin-Different-Phenotype (%) [12]: 2%
- Total Cell Count [12]: 174

Structure (SMILES): CC(C)C[C@H](CO)Nc1nc(S[C@@H](C)c2ccccc2)nc2nc(N)sc12 [AZD-8797]
- Population Apoptotic (%) [1]: 83%
- Population Fragmented Nuclei (%) [1]: 20%
- Population Healthy Nuclei (%) [1]: 65%
- Population Hoechst High Intensity Objects (%) [1]: 3%
- Population Membrane Permeable-Phenotype (%) [1]: 5%
- Population Mitochondria Different-Phenotype (%) [1]: 1%
- Population Mitotic Cells (%) [1]: 16%
- Population Normal (%) [1]: 96%
- Population Pyknosed Nuclei (%) [1]: 14%
- Population Tubulin-Different-Phenotype (%) [1]: 2%
- Total Cell Count [1]: 177
- Population Apoptotic (%) [2]: 100%
- Population Fragmented Nuclei (%) [2]: 12%
- Population Healthy Nuclei (%) [2]: 82%
- Population Hoechst High Intensity Objects (%) [2]: 0%
- Population Mitochondria Different-Phenotype (%) [2]: 5%
- Population Mitotic Cells (%) [2]: 0%
- Population Normal (%) [2]: 100%
- Population Pyknosed Nuclei (%) [2]: 5%
- Population Tubulin-Different-Phenotype (%) [2]: 3%
- Total Cell Count [2]: 95
- Population Apoptotic (%) [3]: 63%
- Population Fragmented Nuclei (%) [3]: 21%
- Population Healthy Nuclei (%) [3]: 56%
- Population Hoechst High Intensity Objects (%) [3]: 4%
- Population Membrane Permeable-Phenotype (%) [3]: 30%
- Population Mitochondria Different-Phenotype (%) [3]: 12%
- Population Mitotic Cells (%) [3]: 36%
- Population Normal (%) [3]: 95%
- Population Pyknosed Nuclei (%) [3]: 22%
- Population Tubulin-Different-Phenotype (%) [3]: 20%
- Total Cell Count [3]: 222
- Population Apoptotic (%) [4]: 78%
- Population Fragmented Nuclei (%) [4]: 9%
- Population Healthy Nuclei (%) [4]: 79%
- Population Hoechst High Intensity Objects (%) [4]: 2%
- Population Membrane Permeable-Phenotype (%) [4]: 10%
- Population Mitochondria Different-Phenotype (%) [4]: 16%
- Population Mitotic Cells (%) [4]: 21%
- Population Normal (%) [4]: 97%
- Population Pyknosed Nuclei (%) [4]: 10%
- Population Tubulin-Different-Phenotype (%) [4]: 6%
- Total Cell Count [4]: 135
- Population Apoptotic (%) [5]: 81%
- Population Fragmented Nuclei (%) [5]: 20%
- Population Healthy Nuclei (%) [5]: 68%
- Population Hoechst High Intensity Objects (%) [5]: 1%
- Population Membrane Permeable-Phenotype (%) [5]: 2%
- Population Mitochondria Different-Phenotype (%) [5]: 0%
- Population Mitotic Cells (%) [5]: 18%
- Population Normal (%) [5]: 98%
- Population Pyknosed Nuclei (%) [5]: 10%
- Population Tubulin-Different-Phenotype (%) [5]: 2%
- Total Cell Count [5]: 219
- Population Apoptotic (%) [6]: 83%
- Population Fragmented Nuclei (%) [6]: 17%
- Population Healthy Nuclei (%) [6]: 77%
- Population Hoechst High Intensity Objects (%) [6]: 0%
- Population Membrane Permeable-Phenotype (%) [6]: 4%
- Population Mitochondria Different-Phenotype (%) [6]: 2%
- Population Mitotic Cells (%) [6]: 16%
- Population Normal (%) [6]: 100%
- Population Pyknosed Nuclei (%) [6]: 4%
- Population Tubulin-Different-Phenotype (%) [6]: 3%
- Total Cell Count [6]: 121
- Population Apoptotic (%) [7]: 76%
- Population Fragmented Nuclei (%) [7]: 20%
- Population Healthy Nuclei (%) [7]: 58%
- Population Hoechst High Intensity Objects (%) [7]: 3%
- Population Membrane Permeable-Phenotype (%) [7]: 22%
- Population Mitochondria Different-Phenotype (%) [7]: 12%
- Population Mitotic Cells (%) [7]: 24%
- Population Normal (%) [7]: 96%
- Population Pyknosed Nuclei (%) [7]: 21%
- Population Tubulin-Different-Phenotype (%) [7]: 13%
- Total Cell Count [7]: 245
- Population Apoptotic (%) [8]: 100%
- Population Fragmented Nuclei (%) [8]: 7%
- Population Healthy Nuclei (%) [8]: 86%
- Population Hoechst High Intensity Objects (%) [8]: 1%
- Population Membrane Permeable-Phenotype (%) [8]: 9%
- Population Mitotic Cells (%) [8]: 0%
- Population Normal (%) [8]: 98%
- Population Pyknosed Nuclei (%) [8]: 6%
- Population Tubulin-Different-Phenotype (%) [8]: 6%
- Total Cell Count [8]: 156
- Population Apoptotic (%) [9]: 94%
- Population Fragmented Nuclei (%) [9]: 18%
- Population Healthy Nuclei (%) [9]: 69%
- Population Hoechst High Intensity Objects (%) [9]: 2%
- Population Membrane Permeable-Phenotype (%) [9]: 6%
- Population Mitochondria Different-Phenotype (%) [9]: 0%
- Population Mitotic Cells (%) [9]: 5%
- Population Normal (%) [9]: 97%
- Population Pyknosed Nuclei (%) [9]: 11%
- Population Tubulin-Different-Phenotype (%) [9]: 2%
- Total Cell Count [9]: 352
- Population Apoptotic (%) [10]: 100%
- Population Fragmented Nuclei (%) [10]: 15%
- Population Healthy Nuclei (%) [10]: 77%
- Population Membrane Permeable-Phenotype (%) [10]: 2%
- Population Mitochondria Different-Phenotype (%) [10]: 2%
- Population Mitotic Cells (%) [10]: 0%
- Population Pyknosed Nuclei (%) [10]: 6%
- Total Cell Count [10]: 181
- Population Apoptotic (%) [11]: 90%
- Population Fragmented Nuclei (%) [11]: 26%
- Population Healthy Nuclei (%) [11]: 54%
- Population Hoechst High Intensity Objects (%) [11]: 4%
- Population Membrane Permeable-Phenotype (%) [11]: 20%
- Population Mitochondria Different-Phenotype (%) [11]: 10%
- Population Mitotic Cells (%) [11]: 9%
- Population Normal (%) [11]: 95%
- Population Pyknosed Nuclei (%) [11]: 19%
- Population Tubulin-Different-Phenotype (%) [11]: 14%
- Total Cell Count [11]: 296
- Population Apoptotic (%) [12]: 96%
- Population Fragmented Nuclei (%) [12]: 12%
- Population Healthy Nuclei (%) [12]: 74%
- Population Hoechst High Intensity Objects (%) [12]: 3%
- Population Membrane Permeable-Phenotype (%) [12]: 11%
- Population Mitochondria Different-Phenotype (%) [12]: 5%
- Population Mitotic Cells (%) [12]: 3%
- Population Normal (%) [12]: 96%
- Population Pyknosed Nuclei (%) [12]: 12%
- Population Tubulin-Different-Phenotype (%) [12]: 4%
- Total Cell Count [12]: 218
